# Results: PubChem BioAssay
# The source made the active and inactive calls.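 The calls were made as follows, unless noted: active = GFP response above 150% of the DMSO level; inconclusive = fewer than 70 events counted for a yeast strain; inactive = the rest.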
# Assays:
# [1] = RPL19A-GFP modulators, yeast TOR pathway, confirmation, cell-based, S. cerevisiae, flow cytometry, cherry picks, mother/daughter gates (AID 2270;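 active = GFP response below 50% of the DMSO control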); conditions: S. cerevisiae RPL19A-GFP strain, 3 h, at 10 µM, stronger effect = lower value, 100 = same GFP as DMSO wells
# [2] = LAP4-GFP expression modulators in yeast, confirmation, cell-based, cherry picks, flow cytometry, mother/daughter gates (AID 2271;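 active = GFP response above 150% of the DMSO control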;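 also: ratio of sample to DMSO plate mean so 100% equals DMSO level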); conditions: S. cerevisiae LAP4-GFP strain, 3 h, at 10 µM, stronger effect = higher value, 100 means same as DMSO control
# Method in brief: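 Material: Alexa Fluor 633-labelled Saccharomyces cerevisiae GFP-fusion strain, single-plex | Amount: Yeast cells seeded at OD600 of 0.2 | Buffer or medium: SC growth medium | Schedule: 3 h exposure, 30 °C | Measured by: HT flow cytometry, GFP fluorescence channel | Evaluation: % GFP response vs DMSO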
# [3] = modulators of MEP2-GFP levels in yeast, confirmation, S. cerevisiae, flow cytometry GFP, cherry picks (AID 2272;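 active = GFP response above 150% of the DMSO control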;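 also: ratio of well signal to plate DMSO mean so 100% equals DMSO level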); conditions: S. cerevisiae MEP2-GFP strain, 3 h, at 10 µM, stronger effect = higher value
# [4] = AGP1-GFP expression modulators, hit retest, confirmation, cell-based, flow cytometry, S. cerevisiae, cherry picks (AID 2273);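 also: median GFP channel fluorescence over the whole cell population gate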; conditions: S. cerevisiae AGP1-GFP strain, 3 h, at 10 µM
# [5] = modulators of CIT2-GFP expression in yeast, confirmation, S. cerevisiae, GFP fusion, cherry picks, mother/daughter gates (AID 2274); conditions: S. cerevisiae CIT2-GFP strain, flow cytometry, 3 h, at 10 µM, stronger effect = higher value
# [6] = measured here: daughter cell gate
# [7] = measured here: mother cell gate
# [8] = measured here: daughter cell gate response
# [9] = measured here: mother cell gate response
SMILES,GFP response vs DMSO [1],"GFP response vs DMSO [1, 6] [%]","GFP response vs DMSO [1, 7] [%]",GFP response relative to DMSO [2],"GFP response relative to DMSO [2, 8] [%]","GFP response relative to DMSO [2, 9] [%]",GFP response vs DMSO [3],"GFP response, % of DMSO [4]","GFP response, % of DMSO [5]","GFP response, % of DMSO [5, 6] [%]","GFP response, % of DMSO [5, 7] [%]"
N/C(Cc1ccc(Cl)c(Cl)c1)=N\OC(=O)c1cccs1,94.9% (inactive),89.4,83,226% (active),160,206,122% (inactive),103% (inactive),176% (active),126,159
Cc1cc(N)n2ncc(-c3ccccc3)c2n1,95.6% (inactive),95.1,94,106% (inactive),102,106,105% (inactive),89.4% (inactive),101% (inactive),101,98.5
O=C(/C=C/c1ccccc1[N+](=O)[O-])c1ccccc1Br,92.9% (inactive),94.8,89.1,161% (active),139,180,101% (inactive),104% (inactive),90.9% (inactive),95.2,82.8
CCOc1ccc2nc(SCC(=O)NCC3CCCO3)c(C#N)cc2c1 (configuration not stated),97.8% (inactive),95.9,99.2,99.8% (inactive),100,101,97.8% (inactive),96.3% (inactive),90% (inactive),91.5,88
O=C(Nc1cc(Sc2ccccn2)cc([N+](=O)[O-])c1)c1cccc(Cl)c1,96.9% (inactive),95.3,96.3,102% (inactive),104,104,106% (inactive),103% (inactive),88.9% (inactive),86.9,89.3
CCOC(=O)c1cnn(-c2cc(C)nc3c(-c4ccccc4)cnn23)c1N,96.7% (inactive),98.1,95.4,92.9% (inactive),92.9,94.4,103% (inactive),89.3% (inactive),98.6% (inactive),97.6,98.2
CCNC(=O)/C(C#N)=C/c1c(N2CCN(Cc3ccc4c(c3)OCO4)CC2)nc2c(C)cccn2c1=O,101% (inactive),99.2,103,99.8% (inactive),97.2,101,102% (inactive),100% (inactive),104% (inactive),101,104
Cc1ccc(/C=C2/SC(=S)N(C3CCCCC3)C2=O)o1,100% (inactive),100,98.6,157% (active),145,161,126% (inactive),106% (inactive),98.8% (inactive),101,89.5
CCOC(=O)c1ccc(NC(=O)CCc2nc(-c3ccc(Cl)cc3)no2)cc1,99.4% (inactive),100,101,99.2% (inactive),99.2,100,98.3% (inactive),95.4% (inactive),105% (inactive),105,104
Cc1ccccc1C(=O)Nc1cccc(N)c1,99% (inactive),98.6,98.6,93.1% (inactive),94.2,94.1,101% (inactive),105% (inactive),97.3% (inactive),95.6,96.8
CCOC(=O)N/C(N)=N/c1nc2ccccc2s1,85.9% (inactive),82.1,86.6,120% (inactive),113,126,102% (inactive),95% (inactive),92.6% (inactive),86.7,93.4
COc1ccccc1NC1=C(Cl)C(=O)N(c2ccccc2)C1=O,103% (inactive),103,103,93.7% (inactive),92,94.1,103% (inactive),97% (inactive),103% (inactive),105,101
Cc1onc(-c2c(Cl)cccc2Cl)c1NC(=O)NNc1c(Cl)cncc1Cl,99.8% (inactive),99.4,99.2,103% (inactive),102,100,100% (inactive),97.2% (inactive),99.7% (inactive),101,97.3
CC(=O)c1sc(NC(=O)c2ccco2)nc1-c1ccccc1,98.4% (inactive),101,96.5,107% (inactive),101,108,103% (inactive),94.9% (inactive),110% (inactive),112,108
Nc1cccnc1S(=O)(=O)c1cccc(C(F)(F)F)c1,97.6% (inactive),97.1,97.2,96.7% (inactive),97.6,94,102% (inactive),98.9% (inactive),96.9% (inactive),99.1,93.8
Nc1cc(N)nc(SCC(=O)N2CCc3ccccc32)n1,100% (inactive),101,99.7,97.9% (inactive),97.6,96.1,105% (inactive),98.5% (inactive),101% (inactive),101,101
N#C/C(=C\c1ccc(N2CCOCC2)o1)c1ccccc1,98.2% (inactive),97.3,98.5,102% (inactive),102,103,104% (inactive),93.8% (inactive),104% (inactive),104,103
O=C1C(CSCc2ccccc2)NC(=S)N1c1ccccc1 (configuration not stated),102% (inactive),102,101,122% (inactive),120,128,98.8% (inactive),98.1% (inactive),99.7% (inactive),102,94.7
Cc1cc(NCCCN2CCOCC2)n2ncc(-c3ccccc3)c2n1,99.3% (inactive),98.1,99.6,96.2% (inactive),95.6,98.3,102% (inactive),102% (inactive),95.2% (inactive),98.1,93.4
COc1ccc(CCNc2nc(-c3sc(C)nc3C)cs2)cc1OC,96.6% (inactive),97.6,95.4,106% (inactive),104,105,102% (inactive),93.7% (inactive),101% (inactive),103,99.7
O=C1C(Cl)=C(Nc2ccccc2O)C(=O)N1c1ccccc1,97.4% (inactive),98,97.1,112% (inactive),108,113,104% (inactive),103% (inactive),99.3% (inactive),100,98
CN1C(=O)/C(=N\OC(=O)c2cccc3ccccc23)c2ccccc21,102% (inactive),99.8,93.4,163% (active),140,154,110% (inactive),88.4% (inactive),99.3% (inactive),102,80.5
CCOC(=O)C1=C(c2ccccc2)NC(=S)NC1c1cc([N+](=O)[O-])ccc1OC (configuration not stated),94% (inactive),92.6,96.4,97.9% (inactive),97.6,97.2,96.2% (inactive),95.2% (inactive),99.7% (inactive),101,99.7
CC(=O)Nc1ccc(Nc2cc(C)nc3c(-c4ccc(Cl)cc4)c(C)nn23)cc1,94.6% (inactive),94.4,95.8,94.1% (inactive),92.8,95.1,100% (inactive),95% (inactive),105% (inactive),105,104
O=C(Nc1cc(Sc2ccccn2)cc([N+](=O)[O-])c1)c1ccc(Cl)cc1,99% (inactive),99.6,99.2,99.2% (inactive),101,97.2,100% (inactive),97.4% (inactive),101% (inactive),101,99.7
Oc1c(Br)cc(Br)cc1C=Nc1ccc2c(c1)OCO2,98.2% (inactive),88.5,98.5,190% (active),114,174,110% (inactive),99.3% (inactive),97.8% (inactive),98.3,91
CCOC(=O)c1cnn(-c2cc(C)nc3c(-c4ccccc4)c(C)nn23)c1N,96.6% (inactive),97.4,96.6,95.4% (inactive),96,94,105% (inactive),94.3% (inactive),98.3% (inactive),99.1,97.3
